Sampled rows, rich in hits. Any-hit rate of the full collection: about 2.6%.
ABHD5 PLIN5 PPI – blocks binding of human ABHD5 to perilipin-5. Q00G26+Q8WTS1. Split G. princeps luciferase complementation, luminescence, 4 h. inhibition, % at 4 µM. hit rate 0.78% among 360,000. AID 602281;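 active means inhibition above the mean inhibition across every tested compound plus 3 SD, cut at about 22% in these data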;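 further: 0% = DMSO only wells and the 100% control is not disclosed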
Target sequence (Q00G26 whole entry, looked up): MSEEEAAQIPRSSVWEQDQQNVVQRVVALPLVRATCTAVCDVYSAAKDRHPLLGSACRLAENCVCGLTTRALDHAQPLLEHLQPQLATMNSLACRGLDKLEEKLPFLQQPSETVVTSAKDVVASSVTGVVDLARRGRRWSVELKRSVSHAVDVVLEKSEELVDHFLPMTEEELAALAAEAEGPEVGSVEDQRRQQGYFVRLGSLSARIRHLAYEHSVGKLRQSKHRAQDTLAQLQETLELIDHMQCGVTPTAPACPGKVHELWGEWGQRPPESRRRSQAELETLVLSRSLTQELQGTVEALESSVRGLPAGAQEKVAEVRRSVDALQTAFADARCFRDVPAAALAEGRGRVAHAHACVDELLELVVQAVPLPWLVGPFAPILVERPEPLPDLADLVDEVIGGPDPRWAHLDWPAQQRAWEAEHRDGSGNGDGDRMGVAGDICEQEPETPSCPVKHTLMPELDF
Target sequence (Q8WTS1 whole entry, looked up): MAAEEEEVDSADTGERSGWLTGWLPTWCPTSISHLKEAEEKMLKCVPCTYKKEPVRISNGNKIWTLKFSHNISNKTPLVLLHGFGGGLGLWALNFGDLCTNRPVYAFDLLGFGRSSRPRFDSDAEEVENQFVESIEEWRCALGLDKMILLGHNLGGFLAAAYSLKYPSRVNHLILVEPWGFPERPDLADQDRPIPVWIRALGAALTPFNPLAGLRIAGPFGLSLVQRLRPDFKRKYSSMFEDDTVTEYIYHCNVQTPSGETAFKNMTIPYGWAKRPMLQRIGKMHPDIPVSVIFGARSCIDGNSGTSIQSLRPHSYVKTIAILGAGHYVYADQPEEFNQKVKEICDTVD
NadD inh – blocks S. aureus nicotinate mononucleotide adenylyltransferase; inhibition, % at 20 µM; hit rate 0.78% among 360,000; purified NadD enzyme, colorimetric absorbance read-out; in the data active means inhibition above about 26%
core dimer inh – HCV core protein dimerization inhibition; inhibition, % at 5 µM; TR-FRET GST/Flag-core106 dimerization, 1536-well; hit rate 0.33% among 300,000;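 active means inhibition above the mean of all tested compounds plus 3 SD, set per screening campaign, cut at about 45% in these data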
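Test system: GST/Flag-tagged HCV core106 proteins; Medium: KF-containing HEPES buffer, pH 7.45, DTT, CHAPS, BSA; Times: compound-protein-antibody incubation 4 h at 22.5 °C; Detection: TR-FRET 671 and 617 nm emission; Benchmarks: wells lacking GST-core106 and wells with excess unlabelled core106.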
rCAG binder – molecules binding r(CAG) RNA repeats. r(CAG) RNA repeat, TO-PRO-1 dye displacement fluorescence. inhibition, % at 3 µM. hit rate 1.3% among 370,000. AID 651821;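 active means inhibition above the plate cutoff, the mean of all test compounds on that plate plus 3 SD, cut at about 35% in these data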;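 further: 0% = DMSO alone and 100% = 100 µM mitoxantrone as full dye displacement; higher means more dye released from RNA so lower well fluorescence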
rCAG bind conf – r(CAG) RNA repeat binding, confirmation. shares compounds with rCAG binder. TO-PRO-1 dye displacement fluorescence. inhibition, % at 3 µM. hit rate 70% among 4,300. AID 652065;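 active means inhibition above a per-plate cutoff, the mean inhibition of sample wells plus 3 SD, cut at about 35% in these data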;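 further: loss of TO-PRO-1 fluorescence as compound displaces dye from 1x1 AA loop RNA; 0% = DMSO only wells and 100% = 100 µM mitoxantrone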
dCAG dye counter – disrupts DNA CAG TO-PRO-1 complex, flagging rCAG hits; d(CAG) DNA oligo TO-PRO-1 dye displacement, fluorescence; shares compounds with rCAG binder; inhibition, % at 3 µM; hit rate 94% among 4,300; AID 652068;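 active means inhibition above its plate's cutoff, the mean test-well inhibition plus 3 SD, cut at about 4.8% in these data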;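 further: 0% = DNA dye mix with DMSO and 100% = 100 µM mitoxantrone; hits displace the dye from DNA and so lower well fluorescence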
DNA CAG DR – disrupts DNA CAG TO-PRO-1 complex in dose response; shares compounds with rCAG binder; DNA CAG/GTC duplex TO-PRO-1 dye displacement fluorescence; IC50, µM; hit rate 20% among 250; AID 686960; in the data active means IC50 below about 10 µM
* hit, by the source's call; i = inactive; · = no result given.

SMILES	ABHD5 PLIN5 PPI	NadD inh	core dimer inh	rCAG binder	rCAG bind conf	dCAG dye counter	others
CCc1ccc(-c2n[nH]nc2C2=CC(=O)C[C@H](c3ccc(F)cc3)C2)cc1	-2.7	12.6	·	36.8*	42.1*	10.7*
CC1(C(=O)NS(=O)(=O)Cc2cccc(Cl)c2)CCN1C(=O)Cc1ccc(-c2ccccc2)cc1 (configuration not stated)	4.3	7.8	·	72.1*	70.0*	29.4*	DNA CAG DR=i
O=C(/C=C/c1ccccc1[N+](=O)[O-])Oc1ccccc1	·	·	-0.9	·	·	·
O=C(Nc1ccc(S(=O)(=O)Nc2nccs2)cc1)C1=NN(c2ccccc2)C(=O)CC1	2.9	7.6	14.1	35.6*	28.5	14.5*
O=C(Nc1ccc(C(=O)O)cc1)/C(=C\C=C\c1ccccc1)NC(=O)c1ccc(Br)cc1	6.3	20.7	20.8	72.0*	65.8*	31.6*
C#CCN1CC(N(C)CCOC(=O)c2ccc([N+](=O)[O-])cc2)CS1(=O)=O (configuration not stated)	·	·	·	2.4	·	·
Cc1ccc(Cl)cc1N1CCN(C(=O)Cc2c(C(=O)O)[nH]c3ccccc23)CC1	0.3	13.1	7.1	50.8*	48.0*	14.1*
COc1ccc(S(=O)(=O)N2CCCCC2)cc1NS(=O)(=O)c1cc(Cl)ccc1Cl	-0.8	0.8	24.2	36.2*	38.7*	10.0*
CCCC(NC(=O)CCc1c(C)c2cc3c(-c4ccccc4)coc3cc2oc1=O)C(=O)O (configuration not stated)	-2.9	4.1	14.8	36.3*	40.6*	10.9*
Cc1ccc(Sc2ncccc2C(=O)NCc2cc([N+](=O)[O-])ccc2O)cc1C	8.4	4.6	·	35.3*	21.6	5.3*
Cc1ccc(-c2nc3ncccn3c2NC(=O)c2ccccc2)cc1	·	·	·	4.5	·	·
CN1NC(c2ccccc2)NN(C)C1=O	-26.2	-0.2	·	1.5	·	·
CCCCNC(=O)c1onc(CSc2ccccc2)c1C(=O)O	1.1	-1.2	6.2	11.3	·	·
CCOC(=O)C1=C(O)/C(=C/c2ccc(-c3ccccc3C(=O)O)o2)SC1=Nc1ccc(OC)cc1	3.5	19.6	·	38.1*	80.0*	38.4*
COCCCNC(=O)c1nnn2c1nc(N)c1cc(Cl)ccc12	·	·	·	5.2	·	·
O=C(N/N=C/c1ccc(O)c(O)c1O)/C(=C/c1ccc([N+](=O)[O-])cc1)NC(=O)c1ccccc1	-6.4	43.6*	32.5	65.9*	66.0*	32.5*
Cc1ccc(NS(=O)(=O)c2ccc(Cl)c(N=Nc3c(O)[nH]c(=O)[nH]c3=O)c2)cc1Cl	0.3	30.8*	·	66.5*	76.1*	35.7*
CCNC(=O)C1CCCN(C(=O)c2cc(C)oc2C)CC1 (configuration not stated)	-5.0	1.3	·	0.7	·	·
Cc1cc(C)cc(N(CC(=O)Nc2ccc(Br)cc2)S(=O)(=O)c2c(C)[nH]c(=O)[nH]c2=O)c1	3.9	7.1	5.5	51.1*	42.4*	9.2*
CC(C)N(C(=O)[C@H]1C[C@H](CC(=O)NCCc2ccccn2)C(=O)N2CCc3c([nH]c4cc(-c5ccco5)ccc34)[C@]12C)C(C)C	6.2	-7.7	·	4.1	·	·
CCC(=O)OC1(C)C(=O)C=C2C=C(CCCCNC(=O)OC(C)(C)C)OC=C2C1=O (configuration not stated)	·	·	26.0	·	·	·
C/C(=N\NC(=O)c1cc2ccccc2cc1O)c1cccs1	0.6	3.4	-19.2	49.6*	8.6	3.5
Cc1ccc(C)c(NC(=O)C2CCCN2S(=O)(=O)c2cccnc2)c1 (configuration not stated)	·	·	·	-1.2	·	·
CCOC(=O)c1ccc(NC(=O)c2cc(S(=O)(=O)N3CCOCC3)ccc2O)cc1	-8.9	-5.7	7.5	48.9*	39.7*	9.2*
CC(C)Sc1nsc2nc(=O)c(/C=C3\C=Nc4ccccc43)c(N)n12	-4.8	0.6	0.6	43.7*	78.8*	44.0*
SMILES	ABHD5 PLIN5 PPI	NadD inh	core dimer inh	rCAG binder	rCAG bind conf	dCAG dye counter	others
COc1ccc(OC)c(/C=C2\SC(=S)N(C(C(=O)O)c3ccccc3)C2=O)c1 (configuration not stated)	-16.4	4.0	13.1	54.6*	77.3*	44.2*
Cc1ccc(S(=O)(=O)N(CC(=O)Nc2ccccc2C(=O)O)c2ccccc2C)cc1	4.5	-0.9	6.1	57.6*	49.7*	15.1*
CCCCOc1ccc(S(=O)(=O)NC(=O)C2(C)CCN2C(=O)c2cccc(F)c2)cc1 (configuration not stated)	-1.9	3.1	·	27.4	·	·
Cc1cc(C(=O)c2ccccc2)cc(C)c1O	6.9	-4.3	·	0.9	·	·
CCCCC/C=C/C1=CC(=O)C[C@H](c2ccc(OC)cc2)C1	3.7	1.7	·	6.7	·	·
O=C(Nc1cccc(-c2ccc(N3CCCCC3)nn2)c1)C(F)(F)F	-7.4	1.9	-3.1	-2.0	·	·
O=C1NN(c2ccccc2)C(=O)/C1=C/c1coc2ccccc2c1=O	-2.4	7.8	6.7	39.2*	10.6	2.5
Cc1cccc2c1c1ccc3c(c1n2C)C(=O)C=CC3=O	-10.0	50.2*	·	39.5*	19.8	12.6*
Cc1cccc(-c2cnn(-c3cccc([N+](=O)[O-])c3)c2N)c1	-5.7	-5.8	-1.1	-0.2	·	·
CCOC(=O)C1=CCN(S(=O)(=O)c2cccc(Cl)c2)C1c1ccc(F)cc1 (configuration not stated)	-2.0	-4.2	·	0.6	·	·
Cc1oc(-c2ccc(F)cc2)cc1-c1nn2c(-c3ccco3)nnc2s1	·	·	·	27.7	·	·
O=C(COc1ccccc1/C=C1\SC(=O)NC1=O)Nc1ccc(F)cc1	3.1	3.5	17.8	51.6*	44.9*	15.6*
O=C(O)COc1ccccc1/C=N/NC(=O)c1cc(-c2ccc(F)cc2)nc2ccccc12	2.9	7.4	8.9	54.8*	42.9*	11.8*
O=C(NCC1CCCO1)c1ccc([N+](=O)[O-])s1 (configuration not stated)	0.4	-4.1	-0.4	35.7*	1.0	1.1
CC(C)[C@H](NC(=O)c1ccc(Cl)cc1Cl)C(=O)N1CCC[C@H]1C(=O)NCCc1ccccc1Cl	·	·	·	-1.6	·	·
Cc1ccc(NC2=Nc3ccccc3N3C2=Nc2c(c(C)nn2-c2ccccc2)C3c2ccc(O)c(O)c2)cc1 (configuration not stated)	3.7	61.2*	·	57.4*	63.5*	41.6*
O=C(O)c1cccc(NS(=O)(=O)c2ccc(-c3ccc(S(=O)(=O)Nc4cccc(C(=O)O)c4)cc3)cc2)c1	-1.9	-4.3	4.8	43.4*	16.8	1.1
Cc1ccc(C(=O)Nc2ccc(C(=O)N3CCCCC3C)cc2)cc1 (configuration not stated)	9.6	-1.5	0.8	-6.9	·	·
CCCCNC(=O)C1(C)CCN1C(=O)c1sccc1C (configuration not stated)	-6.0	-2.3	·	-0.5	·	·

Bioassay records (PubChem)
